From ChEMBL document CHEMBL5257020, “Discovery of a 9-mer Cationic Peptide (LTX-315) as a Potential First in Class Oncolytic Peptide” (J Med Chem, 2016)
Where a SMILES comes first, the peptide text is derived from it. [ ]: non-standard residue; d: D form. ξ: configuration not given here. ξDip = NC(C(=O)O)C(c1ccccc1)c1ccccc1

Legend:
[1] = Hemolytic activity in human red blood cells incubated for 1 hr by spectrophotometric microtiter plate reader method; type: toxicity, cell-based, Erythrocyte
[2] = Stability in pooled and cryopreserved rat hepatocytes assessed as intrinsic clearance measured per 10^6 cells at 1 uM measured for 90 mins by LC-MS/MS analysis; type: ADME, cell-based, Hepatocyte; details: read-out: CLH
Method in brief: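 Pooled cryopreserved hepatocytes at 0.5 million cells/mL, incubated at about 37 °C with 1 μM initial peptide. Supernatant after centrifugation analysed by LC–MS/MS (MRM) using a D-Trp7,9,10-substance P internal standard. Peak height was referenced to time zero, and t1/2 = −0.693/slope of ln concentration vs time. Clint = 0.693/t1/2 × Vinc per million cells. Testosterone, midazolam and 4-methylumbelliferone were the positive controls. Duplicates; mean of two experiments.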

[3] = Drug recovery in human plasma incubated for 20 hrs in presence of serine protease inhibitor AEBSF (reference value: 176 ng/ml); type: ADME, cell-free
[4] = Protein binding in Beagle dog plasma assessed as bound fraction at 200 to 1000 ng/ml incubated for 20 hrs in presence of AEBSF by LC-MS/MS analysis; type: ADME, cell-free, Canis lupus familiaris; details: dose 200-1000 ng/ml, read-out: PPB
Method in brief: (§1)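 Pooled plasma (human volunteers; Han Wistar rat; Beagle dog) containing AEBSF 1 mg/mL. Spiked to 200, 500 or 1000 ng/mL final, in duplicate. Ultracentrifuged 45 000 rpm, 37 °C, 20 h. Supernatant quantified by LC–MS/MS. % bound = [(C − CS)/C] × 100. Values are upper limits because of residual degradation.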

[5] = Protein binding in human plasma assessed as bound fraction at 200 to 1000 ng/ml incubated for 20 hrs in presence of AEBSF by LC-MS/MS analysis; type: ADME, cell-free; details: dose 200-1000 ng/ml, read-out: PPB; method in brief: as §1
[6] = Protein binding in Han Wistar rat plasma assessed as bound fraction at 200 to 1000 ng/ml incubated for 20 hrs in presence of AEBSF by LC-MS/MS analysis; type: ADME, cell-free; details: dose 200-1000 ng/ml, read-out: PPB; method in brief: as §1
[7] = Half life in human plasma measured by RP-HPLC analysis; type: ADME, cell-free
[8] = Ratio of drug concentration in rat blood to plasma measured after 60 mins by LC-MS/MS analysis; type: ADME, cell-free
Method in brief: (§2)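 Pooled fresh whole blood (≥3 male and 3 female human, beagle dog or rat donors) spiked to 200 ng/mL. Incubated ~37 °C on rotary mixer over 0–120 min. Hematocrit determined. Blood and plasma analysed by LC–MS/MS. Blood/plasma ratio = Cb/C. Cell association = {[C(1 − H)]/Cb} × 100. Values at 60 min, mean of two independent measurements.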

[9] = Ratio of drug concentration in Beagle dog blood to plasma measured after 60 mins by LC-MS/MS analysis; type: ADME, cell-free, Canis lupus familiaris; method in brief: as §2
[10] = Ratio of drug concentration in human blood to plasma measured after 60 mins by LC-MS/MS analysis; type: ADME, cell-free; method in brief: as §2
[11] = Drug uptake in human red blood cells at 60 mins by LC-MS/MS analysis; type: ADME, cell-based; details: erythrocyte, 1 h; method in brief: as §2
Cytochrome P450 2A6 [12] = target: T1, Cytochrome P450 2A6 (Homo sapiens, UniProt P11509); test: Inhibition of CYP2A6 in human liver microsomes using coumarin as substrate assessed as reduction in substrate hydroxylation incubated for 5 mins in presence of beta-NADPH measured by LC-MS/MS analysis; type: ADME, Microsome
T1 sequence (P11509 whole entry, canonical isoform): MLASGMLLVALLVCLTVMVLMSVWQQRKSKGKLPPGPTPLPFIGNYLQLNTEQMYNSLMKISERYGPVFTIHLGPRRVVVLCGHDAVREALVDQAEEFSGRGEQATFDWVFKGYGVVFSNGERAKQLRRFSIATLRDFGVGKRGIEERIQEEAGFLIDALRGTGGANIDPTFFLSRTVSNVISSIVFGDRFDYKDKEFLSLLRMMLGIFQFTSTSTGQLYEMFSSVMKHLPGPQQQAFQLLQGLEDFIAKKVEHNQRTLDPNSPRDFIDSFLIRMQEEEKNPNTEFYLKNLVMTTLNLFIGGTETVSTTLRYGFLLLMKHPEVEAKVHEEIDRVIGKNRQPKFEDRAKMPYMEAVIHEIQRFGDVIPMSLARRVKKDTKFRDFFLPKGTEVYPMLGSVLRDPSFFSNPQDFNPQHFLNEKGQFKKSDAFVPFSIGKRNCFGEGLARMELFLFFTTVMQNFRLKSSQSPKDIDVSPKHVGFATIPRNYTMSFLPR
Method in brief: (§3)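 Pooled human liver microsomes (50 donors) in 100 mM phosphate, pH 7.4, with 2 mM β-NADPH. Protein 0.1 mg/mL (2A6, 2C8, 2C9, 2E1, 3A4) or 0.3 mg/mL (1A2, 2B6, 2C19, 2D6). Test article 0–100 μM final, preincubated ~37 °C 5 or 30 min before isoform-selective substrate. Quenched in methanol with internal standard. Metabolite measured by LC–MS/MS against standard curve. Duplicates, with selective inhibitor positive controls.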

Cytochrome P450 2C9 [13] = target: T2, Cytochrome P450 2C9 (Homo sapiens, UniProt P11712); test: Inhibition of CYP2C9 in human liver microsomes using diclofenac as substrate assessed as reduction in substrate hydroxylation incubated for 5 mins in presence of beta-NADPH measured by LC-MS/MS analysis; type: ADME, Microsome; method in brief: as §3
T2 sequence (P11712 whole entry): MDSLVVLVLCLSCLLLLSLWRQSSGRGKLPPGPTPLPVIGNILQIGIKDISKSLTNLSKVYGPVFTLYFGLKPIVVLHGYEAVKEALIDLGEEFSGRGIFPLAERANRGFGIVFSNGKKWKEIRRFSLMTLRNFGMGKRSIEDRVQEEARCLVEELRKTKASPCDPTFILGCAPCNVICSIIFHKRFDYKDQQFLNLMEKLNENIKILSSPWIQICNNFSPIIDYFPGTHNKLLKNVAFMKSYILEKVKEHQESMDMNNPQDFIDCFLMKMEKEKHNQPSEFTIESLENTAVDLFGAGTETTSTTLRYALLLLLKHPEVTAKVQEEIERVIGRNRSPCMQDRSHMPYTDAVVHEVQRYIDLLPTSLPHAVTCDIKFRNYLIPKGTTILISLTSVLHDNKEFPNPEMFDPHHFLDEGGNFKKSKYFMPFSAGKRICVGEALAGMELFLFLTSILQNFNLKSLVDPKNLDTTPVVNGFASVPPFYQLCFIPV

Cytochrome P450 2D6 = Cytochrome P450 2D6 (Homo sapiens, UniProt P10635); test: Inhibition of CYP2D6 in human liver microsomes using bufuralol as substrate assessed as reduction in substrate hydroxylation incubated for 5 mins in presence of beta-NADPH measured by LC-MS/MS analysis; type: ADME, Microsome; method in brief: as §3
Chain of Cytochrome P450 2D6 (P10635 whole entry): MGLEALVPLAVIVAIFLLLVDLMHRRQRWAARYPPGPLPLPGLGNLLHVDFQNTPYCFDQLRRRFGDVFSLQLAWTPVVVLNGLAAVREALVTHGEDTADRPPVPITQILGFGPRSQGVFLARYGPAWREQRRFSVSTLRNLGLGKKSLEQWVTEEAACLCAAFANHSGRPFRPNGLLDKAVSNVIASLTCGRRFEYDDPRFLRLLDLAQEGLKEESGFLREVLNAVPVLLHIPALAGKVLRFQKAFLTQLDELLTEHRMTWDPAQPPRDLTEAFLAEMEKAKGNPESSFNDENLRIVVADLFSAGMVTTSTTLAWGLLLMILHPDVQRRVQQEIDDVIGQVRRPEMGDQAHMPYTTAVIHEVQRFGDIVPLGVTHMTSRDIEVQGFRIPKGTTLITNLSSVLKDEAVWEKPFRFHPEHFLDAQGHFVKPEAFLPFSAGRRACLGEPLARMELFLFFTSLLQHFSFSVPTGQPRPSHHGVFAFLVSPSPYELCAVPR

Cytochrome P450 2E1 [14] = target: T3, Cytochrome P450 2E1 (Homo sapiens, UniProt P05181); test: Inhibition of CYP2E1 in human liver microsomes using chlorzoxazone as substrate assessed as reduction in substrate hydroxylation incubated for 5 mins in presence of beta-NADPH measured by LC-MS/MS analysis; type: ADME, Microsome; method in brief: as §3
T3 sequence (P05181 whole entry): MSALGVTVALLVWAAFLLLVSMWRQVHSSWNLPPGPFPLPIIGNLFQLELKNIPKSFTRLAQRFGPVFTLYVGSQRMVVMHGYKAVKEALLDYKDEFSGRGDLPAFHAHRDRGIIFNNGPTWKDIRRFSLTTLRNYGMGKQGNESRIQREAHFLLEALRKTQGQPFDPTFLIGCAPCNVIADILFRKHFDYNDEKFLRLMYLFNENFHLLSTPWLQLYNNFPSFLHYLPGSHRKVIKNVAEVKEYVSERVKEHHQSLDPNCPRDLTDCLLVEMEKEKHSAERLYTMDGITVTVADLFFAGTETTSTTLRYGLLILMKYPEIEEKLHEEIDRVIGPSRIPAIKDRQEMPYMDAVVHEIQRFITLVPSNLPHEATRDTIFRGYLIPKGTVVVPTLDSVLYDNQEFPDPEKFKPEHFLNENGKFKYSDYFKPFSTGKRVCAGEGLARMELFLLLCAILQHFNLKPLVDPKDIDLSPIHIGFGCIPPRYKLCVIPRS

Cytochrome P450 3A4 [15] = target: T4, Cytochrome P450 3A4 (Homo sapiens, UniProt P08684); test: Inhibition of CYP3A4 in human liver microsomes using testosterone as substrate assessed as reduction in substrate hydroxylation incubated for 5 mins in presence of beta-NADPH measured by LC-MS/MS analysis; type: ADME, Microsome; method in brief: as §3
T4 sequence (P08684 whole entry): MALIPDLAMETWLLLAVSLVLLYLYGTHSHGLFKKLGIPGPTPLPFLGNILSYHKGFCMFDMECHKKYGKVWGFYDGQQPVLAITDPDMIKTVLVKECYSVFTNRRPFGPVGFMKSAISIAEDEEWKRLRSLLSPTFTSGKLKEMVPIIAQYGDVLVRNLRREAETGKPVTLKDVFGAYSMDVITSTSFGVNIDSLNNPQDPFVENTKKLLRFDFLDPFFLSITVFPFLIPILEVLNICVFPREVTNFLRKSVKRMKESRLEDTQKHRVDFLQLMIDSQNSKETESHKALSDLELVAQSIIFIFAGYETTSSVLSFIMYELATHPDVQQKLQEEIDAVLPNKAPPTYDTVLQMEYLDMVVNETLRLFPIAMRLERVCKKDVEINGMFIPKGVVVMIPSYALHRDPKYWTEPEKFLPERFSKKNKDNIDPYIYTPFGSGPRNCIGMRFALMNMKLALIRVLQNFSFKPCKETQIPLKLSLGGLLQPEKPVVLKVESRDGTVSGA

Cytochrome P450 3A4 [16] = target: T4, Cytochrome P450 3A4; test: Inhibition of CYP3A4 in human liver microsomes using midazolam as substrate assessed as reduction in substrate hydroxylation incubated for 5 mins in presence of beta-NADPH measured by LC-MS/MS analysis; type: ADME, Microsome; method in brief: as §3
Cytochrome P450 2A6 [17] = target: T1, Cytochrome P450 2A6; test: Inhibition of CYP2A6 in human liver microsomes using coumarin as substrate assessed as reduction in substrate hydroxylation incubated for 30 mins in presence of beta-NADPH measured by LC-MS/MS analysis; type: ADME, Microsome; method in brief: as §3
Cytochrome P450 2B6 = Cytochrome P450 2B6 (Homo sapiens, UniProt P20813); test: Inhibition of CYP2B6 in human liver microsomes using bupropion as substrate assessed as reduction in substrate hydroxylation incubated for 30 mins in presence of beta-NADPH measured by LC-MS/MS analysis; type: ADME, Microsome; method in brief: as §3
Chain of Cytochrome P450 2B6 (P20813 whole entry): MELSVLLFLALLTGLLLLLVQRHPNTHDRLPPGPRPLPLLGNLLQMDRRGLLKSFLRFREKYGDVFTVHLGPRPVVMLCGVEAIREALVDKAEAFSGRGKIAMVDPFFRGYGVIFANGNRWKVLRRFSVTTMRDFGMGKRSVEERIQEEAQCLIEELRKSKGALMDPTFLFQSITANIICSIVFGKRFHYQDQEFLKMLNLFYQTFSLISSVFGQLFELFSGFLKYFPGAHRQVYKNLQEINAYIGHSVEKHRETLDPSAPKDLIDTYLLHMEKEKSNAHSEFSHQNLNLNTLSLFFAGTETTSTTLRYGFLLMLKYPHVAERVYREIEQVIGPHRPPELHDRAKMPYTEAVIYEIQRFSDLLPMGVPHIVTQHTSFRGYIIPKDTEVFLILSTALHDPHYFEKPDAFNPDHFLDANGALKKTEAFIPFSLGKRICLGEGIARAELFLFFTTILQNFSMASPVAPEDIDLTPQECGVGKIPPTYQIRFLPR

Cytochrome P450 2C8 = Cytochrome P450 2C8 (Homo sapiens, UniProt P10632); test: Inhibition of CYP2C8 in human liver microsomes using paclitaxel as substrate assessed as reduction in substrate hydroxylation incubated for 30 mins in presence of beta-NADPH measured by LC-MS/MS analysis; type: ADME, Microsome; method in brief: as §3
Chain of Cytochrome P450 2C8 (P10632 whole entry): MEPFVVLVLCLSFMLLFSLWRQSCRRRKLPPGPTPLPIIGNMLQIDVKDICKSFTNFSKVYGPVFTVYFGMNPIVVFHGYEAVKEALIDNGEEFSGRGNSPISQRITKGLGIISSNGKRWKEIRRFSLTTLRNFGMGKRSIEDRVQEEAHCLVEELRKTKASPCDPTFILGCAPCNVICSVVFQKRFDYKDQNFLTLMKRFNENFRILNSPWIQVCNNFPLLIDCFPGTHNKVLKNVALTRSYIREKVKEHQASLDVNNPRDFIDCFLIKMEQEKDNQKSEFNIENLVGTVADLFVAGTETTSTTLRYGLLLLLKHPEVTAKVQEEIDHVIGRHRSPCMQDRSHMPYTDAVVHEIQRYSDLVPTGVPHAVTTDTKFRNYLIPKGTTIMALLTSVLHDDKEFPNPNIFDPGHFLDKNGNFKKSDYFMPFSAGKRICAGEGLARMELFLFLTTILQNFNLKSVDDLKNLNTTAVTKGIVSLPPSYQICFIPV

Cytochrome P450 2C9 [18] = target: T2, Cytochrome P450 2C9; test: Inhibition of CYP2C9 in human liver microsomes using diclofenac as substrate assessed as reduction in substrate hydroxylation incubated for 30 mins in presence of beta-NADPH measured by LC-MS/MS analysis; type: ADME, Microsome; method in brief: as §3
Cytochrome P450 2C19 = Cytochrome P450 2C19 (Homo sapiens, UniProt P33261); test: Inhibition of CYP2C19 in human liver microsomes using (S)-mephenytoin as substrate assessed as reduction in substrate hydroxylation incubated for 30 mins in presence of beta-NADPH measured by LC-MS/MS analysis; type: ADME, Microsome; method in brief: as §3
Chain of Cytochrome P450 2C19 (P33261 whole entry): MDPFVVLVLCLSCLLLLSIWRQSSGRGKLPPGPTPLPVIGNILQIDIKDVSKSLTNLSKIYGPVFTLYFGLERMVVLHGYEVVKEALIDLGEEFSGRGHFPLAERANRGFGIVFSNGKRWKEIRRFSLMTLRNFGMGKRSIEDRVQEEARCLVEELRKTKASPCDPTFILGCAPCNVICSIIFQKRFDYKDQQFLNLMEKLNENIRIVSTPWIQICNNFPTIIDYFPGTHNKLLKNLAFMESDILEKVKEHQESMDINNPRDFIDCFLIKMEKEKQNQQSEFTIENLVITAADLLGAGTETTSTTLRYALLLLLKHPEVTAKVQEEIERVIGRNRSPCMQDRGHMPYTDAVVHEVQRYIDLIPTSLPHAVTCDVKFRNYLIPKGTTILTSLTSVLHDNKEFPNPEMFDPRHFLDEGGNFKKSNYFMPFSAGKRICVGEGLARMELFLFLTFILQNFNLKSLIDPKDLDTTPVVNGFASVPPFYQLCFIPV

Cytochrome P450 2E1 [19] = target: T3, Cytochrome P450 2E1; test: Inhibition of CYP2E1 in human liver microsomes using chlorzoxazone as substrate assessed as reduction in substrate hydroxylation incubated for 30 mins in presence of beta-NADPH measured by LC-MS/MS analysis; type: ADME, Microsome; method in brief: as §3
Cytochrome P450 3A4 [20] = target: T4, Cytochrome P450 3A4; test: Inhibition of CYP3A4 in human liver microsomes using midazolam as substrate assessed as reduction in substrate hydroxylation incubated for 30 mins in presence of beta-NADPH measured by LC-MS/MS analysis; type: ADME, Microsome; method in brief: as §3

hepatocyte CLint at 1 µM [2]: 20 µL/min/1e6 cells
Drug recovery [3]: 131 ng/mL
fraction unbound at 20 h [4]: > 0.08
fraction unbound at 20 h [5]: > 0.2
fraction unbound at 20 h [6]: > 0.25
half-life [7]: 2.67 h
blood plasma ratio at 1 h [8]: 1.03
blood plasma ratio at 1 h [9]: 2.19
blood plasma ratio at 1 h [10]: 0.76
Drug uptake [11]: 27%
IC50 (Cytochrome P450 2A6 [12]): 7 µM
IC50 (Cytochrome P450 2C9 [13]): 8.8 µM
IC50 (Cytochrome P450 2D6): 21.9 µM
IC50 (Cytochrome P450 2E1 [14]): 30.9 µM
IC50 (Cytochrome P450 3A4 [15]): 9.3 µM
IC50 (Cytochrome P450 3A4 [16]): 18.8 µM
IC50 (Cytochrome P450 2A6 [17]): 26.3 µM
IC50 (Cytochrome P450 2B6): 18.6 µM
IC50 (Cytochrome P450 2C8): 7.9 µM
IC50 (Cytochrome P450 2C9 [18]): 8.7 µM
IC50 (Cytochrome P450 2C19): > 100 µM
IC50 (Cytochrome P450 2E1 [19]): 30 µM
IC50 (Cytochrome P450 3A4 [20]): 63.7 µM
SMILES: NCCCC[C@H](NC(=O)C(NC(=O)[C@H](Cc1c[nH]c2ccccc12)NC(=O)[C@H](CCCCN)NC(=O)[C@H](CCCCN)NC(=O)[C@H](Cc1c[nH]c2ccccc12)NC(=O)[C@H](Cc1c[nH]c2ccccc12)NC(=O)[C@H](CCCCN)NC(=O)[C@@H](N)CCCCN)C(c1ccccc1)c1ccccc1)C(N)=O (some centres undefined) (H-KKWWKKW[ξDip]K-NH2)
EC50 at 1 h [1]: > 695 µM
